Measured values reported in ChEMBL document CHEMBL1145922, “1,2-benzisoxazole phosphorodiamidates as novel anticancer prodrugs requiring bioreductive activation” (J Med Chem, 2003).

What was measured:
Format in all cases: functional
Rattus norvegicus [1] = organism: Rattus norvegicus; experiment: Tested for formation of compound upon incubation of compound 15 for 30 minutes with rat liver subcellular fractions in oxic condition in the presence of 2-hydroxypyrimidine
Summary of the method: (§1)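 Phenobarbital-induced rat liver S-9 fraction (2 mL) with 5 mM cofactor (NADPH, NADH, benzaldehyde or 2-hydroxypyrimidine), substrate 2.5 mM final, added in methanol/water 50:50; aerobic, 30 min at 37 °C. Quenched with ice-cold methanol, proteins spun down, supernatant analysed by reverse-phase C-18 HPLC, UV 254 nm; ketone metabolite given as percent of equimolar substrate; three experiments.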

Rattus norvegicus [2] = organism: Rattus norvegicus; experiment: Percent formation of compound upon incubation of 15 with phenobarbit-induced rat liver microsomal fraction in oxic condition in presence of SKF-525A at a concentration of 0 mM
Summary of the method: (§2)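 Phenobarbital-induced rat liver microsomes; inhibitors SKF-525A (in methanol) or pCMBA (in DMF) at 0–4 mM final. pCMBA preincubated 30 min before NADPH; SKF-525A incubated 15 min with microsomes and NADPH. Hypoxic samples nitrogen-purged. Substrate 2.5 mM added, 30 min at 37 °C. Ketone metabolite by HPLC at 254 nm as percent of substrate; % inhibition relative to no inhibitor. Mean of two experiments.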

Rattus norvegicus [3] = organism: Rattus norvegicus; experiment: Tested for formation of compound upon incubation of compound 15 for 30 minutes with rat liver subcellular fractions in hypoxic condition in the presence of NADPH
Summary of the method: (§3)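 Phenobarbital-induced rat liver S-9, microsomal or cytosolic fraction with 5 mM cofactor (NADPH, NADH, benzaldehyde or 2-hydroxypyrimidine) or none. Substrate 2.5 mM final, added from methanol/water 50:50. Hypoxic vials purged with nitrogen 15–20 min. 30 min at 37 °C, quenched with ice-cold methanol. Ketone metabolite by HPLC at 254 nm as percent of equimolar substrate.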

Rattus norvegicus [4] = organism: Rattus norvegicus; experiment: Percent formation of compound upon incubation of 15 for 60 minutes with rat P450 reductase microsomes in oxic condition in presence of NADPAH
Summary of the method: (§4)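 Human or rat P450 reductase microsomes at 1 mg/mL protein, substrate 0.25 mM and cofactor 0.5 mM; pCMBA 2 mM where stated. Anaerobic samples purged with nitrogen 15–20 min in septum-sealed vials. 60 min at 37 °C, stopped with ice-cold methanol. Ketone metabolite quantified by HPLC (C-18, methanol/water 50:50, UV 254 nm) as percent of equimolar substrate. Mean of two experiments.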

Rattus norvegicus [5] = organism: Rattus norvegicus; experiment: Tested for formation of compound upon incubation of compound 15 for 30 minutes with rat liver microsomal fractions in hypoxic condition in the absence of cofactor; summary of the method: as §3
Rattus norvegicus [6] = organism: Rattus norvegicus; experiment: Tested for formation of compound upon incubation of compound 15 for 30 minutes with rat liver microsomal fractions in oxic condition in the presence of NADPH; summary of the method: as §3
Rattus norvegicus [7] = organism: Rattus norvegicus; experiment: Percent inhibition of formation of compound upon incubation of 15 with phenobarbit-induced rat liver microsomal fraction in oxic condition in presence of pCMBA at a concentration of 0 mM; summary of the method: as §2
Rattus norvegicus [8] = organism: Rattus norvegicus; experiment: Tested for formation of compound upon incubation of compound 15 for 30 minutes with uninduced rat liver S-9 fractions in oxic condition in the absence of cofactor
Summary of the method: (§5)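 Uninduced rat liver S-9 (22.5 mg/mL protein, 2 mL) with 5 mM NADPH or no cofactor, substrate 2.5 mM final; hypoxic samples nitrogen-purged 15–20 min in septum-sealed vials, else aerobic; 30 min at 37 °C. Methanol quench, centrifugation, C-18 HPLC with UV 254 nm; metabolite as percent of equimolar substrate. NADPH runs three experiments, no-cofactor runs two.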

Rattus norvegicus [9] = organism: Rattus norvegicus; experiment: Percent inhibition of formation of compound upon incubation of 15 with phenobarbit-induced rat liver microsomal fraction in oxic condition in presence of pCMBA at a concentration of 4 mM; summary of the method: as §2
Rattus norvegicus [10] = organism: Rattus norvegicus; experiment: Percent formation of compound upon incubation of 15 with phenobarbit-induced rat liver microsomal fraction in hypoxic condition in presence of pCMBA at a concentration of 0 mM; summary of the method: as §2
Rattus norvegicus [11] = organism: Rattus norvegicus; experiment: Tested for formation of compound upon incubation of compound 15 for 30 minutes with rat liver subcellular fractions in hypoxic condition in the absence of cofactor; summary of the method: as §3
Rattus norvegicus [12] = organism: Rattus norvegicus; experiment: Tested for formation of compound upon incubation of compound 15 for 30 minutes with rat liver subcellular fractions in oxic condition in the presence of benzaldehyde; summary of the method: as §1
Rattus norvegicus [13] = organism: Rattus norvegicus; experiment: Tested for formation of compound upon incubation of compound 15 for 30 minutes with rat liver microsomal fractions in hypoxic condition in the presence of NADPH; summary of the method: as §3
Rattus norvegicus [14] = organism: Rattus norvegicus; experiment: Tested for formation of compound upon incubation of compound 15 for 30 minutes with rat liver cystolic fractions in oxic condition in the absence of cofactor; summary of the method: as §3
Rattus norvegicus [15] = organism: Rattus norvegicus; experiment: Percent inhibition of formation of compound upon incubation of 15 with phenobarbit-induced rat liver microsomal fraction in hypoxic condition in presence of SKF-525A at a concentration of 4 mM; summary of the method: as §2
Homo sapiens = organism: Homo sapiens; experiment: Percent formation of compound upon incubation of 15 for 60 minutes with human P450 reductase microsomes in hypoxic condition in presence of NADPH and pCMBA at a concentration of 2 mM; summary of the method: as §4
Rattus norvegicus [16] = organism: Rattus norvegicus; experiment: Percent inhibition of formation of compound upon incubation of 15 with phenobarbit-induced rat liver microsomal fraction in hypoxic condition in presence of pCMBA at a concentration of 2 mM; summary of the method: as §2
Rattus norvegicus [17] = organism: Rattus norvegicus; experiment: Percent inhibition of formation of compound upon incubation of 15 with phenobarbit-induced rat liver microsomal fraction in hypoxic condition in presence of SKF-525A at a concentration of 2 mM; summary of the method: as §2
Rattus norvegicus [18] = organism: Rattus norvegicus; experiment: Percent inhibition of formation of compound upon incubation of 15 with phenobarbit-induced rat liver microsomal fraction in oxic condition in presence of SKF-525A at a concentration of 2 mM; summary of the method: as §2
Rattus norvegicus [19] = organism: Rattus norvegicus; experiment: Tested for formation of compound upon incubation of compound 15 for 30 minutes with uninduced rat liver S-9 fractions in hypoxic condition in the presence of NADPH; summary of the method: as §5
Rattus norvegicus [20] = organism: Rattus norvegicus; experiment: Percent formation of compound upon incubation of 15 for 60 minutes with rat P450 reductase microsomes in hypoxic condition in presence of NADPAH; summary of the method: as §4
Rattus norvegicus [21] = organism: Rattus norvegicus; experiment: Percent inhibition of formation of compound upon incubation of 15 with phenobarbit-induced rat liver microsomal fraction in oxic condition in presence of pCMBA at a concentration of 1 mM; summary of the method: as §2
Rattus norvegicus [22] = organism: Rattus norvegicus; experiment: Tested for formation of compound upon incubation of compound 15 for 30 minutes with rat liver subcellular fractions in oxic condition in the absence of cofactor; summary of the method: as §3
Rattus norvegicus [23] = organism: Rattus norvegicus; experiment: Percent inhibition of formation of compound upon incubation of 15 with phenobarbit-induced rat liver microsomal fraction in hypoxic condition in presence of SKF-525A at a concentration of 0 mM; summary of the method: as §2
Rattus norvegicus [24] = organism: Rattus norvegicus; experiment: Tested for formation of compound upon incubation of compound 15 for 30 minutes with rat liver cystolic fractions in oxic condition in the presence of NADPH; summary of the method: as §3
Rattus norvegicus [25] = organism: Rattus norvegicus; experiment: Percent formation of compound upon incubation of 15 with phenobarbit-induced rat liver microsomal fraction in oxic condition in presence of pCMBA at a concentration of 0 mM; summary of the method: as §2
Rattus norvegicus [26] = organism: Rattus norvegicus; experiment: Tested for formation of compound upon incubation of compound 15 for 30 minutes with rat liver cystolic fractions in hypoxic condition in the presence of NADPH; summary of the method: as §3
Rattus norvegicus [27] = organism: Rattus norvegicus; experiment: Percent formation of compound upon incubation of 15 with phenobarbit-induced rat liver microsomal fraction in oxic condition in presence of pCMBA at a concentration of 4 mM; summary of the method: as §2
Rattus norvegicus [28] = organism: Rattus norvegicus; experiment: Percent inhibition of formation of compound upon incubation of 15 with phenobarbit-induced rat liver microsomal fraction in oxic condition in presence of pCMBA at a concentration of 2 mM; summary of the method: as §2

SMILES: CCC(=O)c1ccccc1O
- Formation (Rattus norvegicus [1]): 0.6%
- Formation (Rattus norvegicus [2]): 44.9%
- Formation (Rattus norvegicus [3]): 88.5%
- Formation (Rattus norvegicus [4]): 1.5%
- Formation (Rattus norvegicus [5]): 0.4%
- Formation (Rattus norvegicus [6]): 73%
- inhibition (Rattus norvegicus [7]): 0%
- Formation (Rattus norvegicus [8]): 1.6%
- inhibition (Rattus norvegicus [9]): 99%
- Formation (Rattus norvegicus [10]): 93.2%
- Formation (Rattus norvegicus [11]): 2.2%
- Formation (Rattus norvegicus [12]): 0.7%
- Formation (Rattus norvegicus [13]): 93%
- Formation (Rattus norvegicus [14]): 0.4%
- inhibition (Rattus norvegicus [15]): 36%
- Formation (Homo sapiens): 0.6%
- inhibition (Rattus norvegicus [16]): 99%
- inhibition (Rattus norvegicus [17]): 29%
- inhibition (Rattus norvegicus [18]): 14%
- Formation (Rattus norvegicus [19]): 9.4%
- Formation (Rattus norvegicus [20]): 1.7%
- inhibition (Rattus norvegicus [21]): 99%
- Formation (Rattus norvegicus [22]): 0.5%
- inhibition (Rattus norvegicus [23]): 0%
- Formation (Rattus norvegicus [24]): 0.7%
- Formation (Rattus norvegicus [25]): 68.8%
- Formation (Rattus norvegicus [26]): 3.6%
- Formation (Rattus norvegicus [27]): 0.7%
- inhibition (Rattus norvegicus [28]): 99%
